This passage reports Activity and Drug uptake results from ChEMBL document CHEMBL5126550, “In Silico Optimized Stapled Peptides Targeting WASF3 in Breast Cancer” (2022).

In test [1] the test system is MDA-MB-231. Put plainly: Antiinvasive activity against human MDA-MB-231 cells assessed as reduction in number of invading cells incubated for 24 hrs by crystal violet staining based matrigel trans well migration assay. The class given is functional, cell-based. The following applies: dose 0.5-2 µM, DDE = dose-dependent effect. The procedure, abridged: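 Matrigel invasion assay with peptide at 0.5–2 μM, scramble control (2 μM), reference peptide (10 μM) or DMSO. Invading cells fixed with paraformaldehyde, stained with crystal violet, imaged and counted in ImageJ. At least three independent assays; mean ± SD; one-way ANOVA with Bonferroni test.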

For test [2], the system named is MDA-MB-231. As to the kind of experiment: Induction of WRC disruption in human MDA-MB-231 cells assessed as increase in actin stress fiber formation at 2 uM incubated for 4 hrs by phalloidin-iFluor 594 dye based inverted fluorescent microscopic method. In kind it is functional, cell-based. The essentials:
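Cells treated 4 h with biotin-labeled peptides, scramble control or DMSO. Cells then fixed, permeabilized and stained with phalloidin-iFluor 594 to show polymeric actin stress fibers by fluorescence imaging. n = 4.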

Test [3] deals with MDA-MB-231. As to the kind of experiment: Downregulation of MMP9 expression in human MDA-MB-231 cells at 2 uM measured after 72 hrs by immunoblot analysis. The class given is functional, cell-based. The procedure, abridged:
(§1)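 Cells exposed 72 h to peptides, scramble control or vehicle. MMP9 protein levels measured by immunoblotting and quantified by densitometry across three independent blots. Levels compared against scramble control and vehicle.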
In general terms: Immunoblotting shows a protein as a band on a membrane.

Test [4] relates to MDA-MB-231. As to the kind of experiment: Antiinvasive activity against human MDA-MB-231 cells assessed as reduction in cell motility incubated for 18 hrs by wound healing assay relative to control. The class given is functional, cell-based. Particulars: dose 0.5-2 µM, DDE = dose-dependent effect.
Test [5] has as its target Abl interactor 2 (Homo sapiens) (UniProt Q9NYB9). Put plainly: Binding affinity to ABI2 in human MDA-MB-231 cells at 2 uM measured after 4 hrs by measuring pulldown using streptavidin agarose resin by immunoblot analysis.
Test [6] has as its target T1, Actin-binding protein WASF3 (Homo sapiens) (UniProt Q9UPY6).
T1 sequence (whole entry): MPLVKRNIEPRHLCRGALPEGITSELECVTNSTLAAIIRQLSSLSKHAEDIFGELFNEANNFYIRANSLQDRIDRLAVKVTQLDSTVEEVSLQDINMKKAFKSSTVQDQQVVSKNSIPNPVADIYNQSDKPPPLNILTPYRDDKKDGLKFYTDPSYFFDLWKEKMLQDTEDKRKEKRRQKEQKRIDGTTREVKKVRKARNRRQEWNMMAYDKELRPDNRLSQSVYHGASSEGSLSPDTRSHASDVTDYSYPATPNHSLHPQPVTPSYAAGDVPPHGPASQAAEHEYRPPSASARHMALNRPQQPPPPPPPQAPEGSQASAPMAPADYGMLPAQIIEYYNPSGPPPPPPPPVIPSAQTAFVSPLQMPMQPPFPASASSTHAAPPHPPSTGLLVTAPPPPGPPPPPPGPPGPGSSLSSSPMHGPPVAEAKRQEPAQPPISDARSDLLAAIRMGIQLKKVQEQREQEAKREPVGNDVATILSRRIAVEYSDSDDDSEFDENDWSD
Put plainly: Degradation of WASF3 in human serum starved MDA-MB-231 cells assessed as reduction in WASF3 expression at 2 uM measured after 72 hrs by Western blot analysis. The class given is cell-based. The procedure, abridged:
(§2)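 Cells treated 72 h with peptides or controls. Lysates immunoblotted for ABI2 and WASF3. Band densitometry from three independent Western blots.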

In test [7] the target is T1, Actin-binding protein WASF3 (Homo sapiens). Put plainly: Degradation of WASF3 in human serum starved MDA-MB-231 cells assessed as reduction in ABI2 expression at 2 uM measured after 72 hrs by Western blot analysis. The class given is cell-based. The procedure, abridged:
as §2

The test system of test [8] is MDA-MB-231. Put plainly: Antiinvasive activity against human MDA-MB-231 cells assessed as reduction in cell motility at 0.5 to 2 uM incubated for 18 hrs by wound healing assay relative to control. In kind it is functional. Details: scale not given: the % may be the effect or the level left. The following applies: dose 0.5-2 µM.
Test [9] can be described thus: Downregulation of MMP9 expression in human MDA-MB-231 cells at 2 uM measured after 72 hrs by immunoblot analysis relative to control. The class given is functional. The procedure, abridged: as §1
Test [10] relates to MDA-MB-231. As to the kind of experiment: Drug uptake in human MDA-MB-231 cells by measuring uptake of fluorescence intensity in cytoplasm at 10 uM measured after 4 hrs by fluorescence microscopy method. In kind it is functional, cell-based. The essentials:
(§3)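 Cells incubated 4 h with 5(6)-carboxyfluorescein-labeled peptide (2 μM or 10 μM) or DMSO. Cytoplasmic fluorescence imaged by fluorescence microscopy. n = 4.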

Test [11] has as its system MDA-MB-231. As to the kind of experiment: Antiinvasive activity against human MDA-MB-231 cells assessed as reduction in cell motility at 2 uM incubated for 18 hrs by wound healing assay. The class given is functional, cell-based.
Test [12] concerns MDA-MB-231. Put plainly: Drug uptake in human MDA-MB-231 cells by measuring uptake of fluorescence intensity in cytoplasm at 2 uM measured after 4 hrs by fluorescence microscopy method. In kind it is functional, cell-based. The procedure, abridged:
as §3

Test [13] relates to MDA-MB-231. As to the kind of experiment: Drug uptake in human MDA-MB-231 cells by measuring uptake of fluorescence intensity in cytoplasm at 10 uM measured after 4 hrs by fluorescence microscopy method.

SMILES strings stand for the structures. The source made the active and inactive calls. The rule behind the calls is not given here. Square brackets hold non-standard residues; d marks the D form. Peptide text beside a SMILES is read from it. Gly(pent-4-enyl) = C=CCCC[C@H](N)C(=O)O

Abl interactor 2 (Homo sapiens), sequence (Q9NYB9 whole entry, looked up): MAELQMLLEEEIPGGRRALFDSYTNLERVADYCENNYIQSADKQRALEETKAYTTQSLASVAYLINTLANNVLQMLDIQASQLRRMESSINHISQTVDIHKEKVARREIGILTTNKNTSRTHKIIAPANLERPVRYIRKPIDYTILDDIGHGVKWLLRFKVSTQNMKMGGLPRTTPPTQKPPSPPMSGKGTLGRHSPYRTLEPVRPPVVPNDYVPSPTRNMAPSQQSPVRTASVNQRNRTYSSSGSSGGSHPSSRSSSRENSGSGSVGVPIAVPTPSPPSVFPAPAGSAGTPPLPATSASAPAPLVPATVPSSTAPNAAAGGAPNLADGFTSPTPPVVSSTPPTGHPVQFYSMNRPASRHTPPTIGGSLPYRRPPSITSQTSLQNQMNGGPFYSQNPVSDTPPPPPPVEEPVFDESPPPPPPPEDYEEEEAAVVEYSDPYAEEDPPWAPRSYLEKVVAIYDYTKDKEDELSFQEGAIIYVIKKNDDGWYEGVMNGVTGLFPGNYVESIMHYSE

`C=CCCC[C@H](NC(=O)[C@H](CCCCN)NC(=O)[C@H](CO)NC(=O)[C@H](CC(C)C)NC(=O)[C@H](CCCC=C)NC(=O)[C@H](CO)NC(=O)[C@H](CC(C)C)NC(=O)[C@H](CCCCN)NC(=O)[C@H](CCCNC(=N)N)NC(=O)[C@@H](NC(=O)[C@@H](NC(=O)[C@@H](N)CCCCN)[C@@H](C)CC)[C@@H](C)CC)C(=O)N[C@@H](C)C(=O)N[C@@H](CCC(=O)O)C(=O)N[C@@H](CCCCN)C(=O)N[C@H](C(=O)N[C@@H](Cc1ccccc1)C(=O)NCC(=O)N[C@@H](CCC(=O)O)C(=O)N[C@@H](CC(C)C)C(=O)N[C@@H](Cc1ccccc1)C(=O)N[C@@H](CCCCN)C(=O)O)[C@@H](C)CC` (H-KIIRKLS[Gly(pent-4-enyl)]LSK[Gly(pent-4-enyl)]AEKIFGELFK-OH): the Activity entry in the test on MDA-MB-231 [1] was “Dde”; with MDA-MB-231 [4] it was “Dde”; in the test on MDA-MB-231 [8] it was 48%; in test [9] it was 40%. The result (in the test on MDA-MB-231 [2]; in the test with MDA-MB-231 [3]; in test [5]; in test [6]; in [7]; in the test with MDA-MB-231 [11]) was Active. Further, the Drug uptake entry in the test on MDA-MB-231 [10] (dose 2.0 µM, in the assay text read “at 2 uM” for “at 10 uM”) was “Active”; in the test on MDA-MB-231 [12] it was “Active”.

Take `C=CCCC[C@H](NC(=O)[C@H](CO)NC(=O)[C@H](CC(C)C)NC(=O)[C@H](CCCCN)NC(=O)[C@H](CO)NC(=O)[C@H](CC(C)C)NC(=O)[C@H](CCC(N)=O)NC(=O)[C@H](CCCNC(=N)N)NC(=O)[C@@H](NC(=O)[C@@H](NC(=O)[C@@H](N)CCCCN)[C@@H](C)CC)[C@@H](C)CC)C(=O)N[C@@H](Cc1cnc[nH]1)C(=O)N[C@@H](C)C(=O)N[C@@H](CCC(=O)O)C(=O)N[C@@H](CCCC=C)C(=O)N[C@H](C(=O)N[C@@H](Cc1ccccc1)C(=O)NCC(=O)N[C@@H](CCC(=O)O)C(=O)N[C@@H](CC(C)C)C(=O)N[C@@H](Cc1ccccc1)C(=O)N[C@@H](CCCCN)C(=O)O)[C@@H](C)CC` (H-KIIRQLSKLS[Gly(pent-4-enyl)]HAE[Gly(pent-4-enyl)]IFGELFK-OH): in the test on MDA-MB-231 [11], the result was Active.

For the molecule `C=CCCC[C@H](NC(=O)[C@H](CO)NC(=O)[C@H](CC(C)C)NC(=O)[C@H](CCC(N)=O)NC(=O)[C@H](CCCC=C)NC(=O)[C@@H](NC(=O)[C@@H](NC(=O)[C@@H](N)CCCCN)[C@@H](C)CC)[C@@H](C)CC)C(=O)N[C@@H](CC(C)C)C(=O)N[C@@H](CO)C(=O)N[C@@H](CCCCN)C(=O)N[C@@H](Cc1cnc[nH]1)C(=O)N[C@@H](C)C(=O)N[C@@H](CCC(=O)O)C(=O)N[C@@H](CCCCN)C(=O)N[C@H](C(=O)N[C@@H](Cc1ccccc1)C(=O)NCC(=O)N[C@@H](CCC(=O)O)C(=O)N[C@@H](CC(C)C)C(=O)N[C@@H](Cc1ccccc1)C(=O)N[C@@H](CCCCN)C(=O)O)[C@@H](C)CC` (H-KII[Gly(pent-4-enyl)]QLS[Gly(pent-4-enyl)]LSKHAEKIFGELFK-OH), the result in the test with MDA-MB-231 [11] was Active.

With `C=CCCC[C@H](NC(=O)[C@H](CO)NC(=O)[C@H](CC(N)=O)NC(=O)[C@@H](NC(=O)[C@H](CCCC=C)NC(=O)[C@H](CCCCN)NC(=O)[C@H](CCC(=O)O)NC(=O)[C@@H](N)CC(C)C)[C@@H](C)O)C(=O)N[C@@H](CC(C)C)C(=O)N[C@@H](C)C(=O)N[C@@H](CCCCN)C(=O)N[C@H](C(=O)N[C@H](C(=O)N[C@@H](CCCNC(=N)N)C(=O)N[C@@H](CCC(N)=O)C(=O)N[C@@H](CC(C)C)C(=O)O)[C@@H](C)CC)[C@@H](C)CC` (H-LEK[Gly(pent-4-enyl)]TNS[Gly(pent-4-enyl)]LAKIIRQL-OH), the Drug uptake result in the test on MDA-MB-231 [13] and in the test with MDA-MB-231 [10] (dose 10.0 µM) was “Active” in each case. Further, the outcome in test [6] and in test [7] was Active.

Consider `C=CCCC[C@H](NC(=O)[C@H](CCCNC(=N)N)NC(=O)[C@@H](NC(=O)[C@@H](NC(=O)[C@@H](N)CCCC=C)[C@@H](C)CC)[C@@H](C)CC)C(=O)N[C@@H](CC(C)C)C(=O)N[C@@H](CO)C(=O)N[C@@H](CCCCN)C(=O)N[C@@H](CC(C)C)C(=O)N[C@@H](CO)C(=O)N[C@@H](CCCCN)C(=O)N[C@@H](Cc1cnc[nH]1)C(=O)N[C@@H](C)C(=O)N[C@@H](CCC(=O)O)C(=O)N[C@@H](CCCCN)C(=O)N[C@H](C(=O)N[C@@H](Cc1ccccc1)C(=O)NCC(=O)N[C@@H](CCC(=O)O)C(=O)N[C@@H](CC(C)C)C(=O)N[C@@H](Cc1ccccc1)C(=O)N[C@@H](CCCCN)C(=O)O)[C@@H](C)CC` (H-[Gly(pent-4-enyl)]IIR[Gly(pent-4-enyl)]LSKLSKHAEKIFGELFK-OH), for which the result with MDA-MB-231 [11] was Active.
